Many of the other results were omitted from the sample, so hits are more common in it than they were.
S1P3 antagonist – blocks the human S1P3 receptor. CHO S1P3 NFAT-BLA reporter, FRET fluorescence, antagonist mode. inhibition, % at 4.98 µM. hit rate 0.27% among 170,000;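 active means inhibition above the plate cutoff, the mean inhibition of test wells on that plate plus 3 SD, cut at about 28% in these data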;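 further: cells challenged with S1P at its EC80 of 0.8 µM; blue over green emission ratio from cleaved BLA substrate after 4 h stimulation; 0% = S1P-stimulated wells and 100% = unstimulated DMSO-only wells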
Lmaj promast – reduces viability of Leishmania major promastigotes; inhibition, % at 10 µM; resazurin fluorescence viability; hit rate 9% among 200,000; in the data active means inhibition above about 50%;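 further: promastigotes grown with compound for 44 hours at 28 °C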
S1P4 antag – human S1P4 receptor antagonism. O95977. S1P4-expressing cells, antagonist mode, reporter read-out. inhibition, % at 4.98 µM. hit rate 0.26% among 220,000; in the data active means inhibition above about 29%;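 further: 0% = wells stimulated with agonist and 100% = vehicle wells without agonist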
MDM2 E3 inh – blocks human Mdm2 ubiquitin ligase activity | signal enhancement, % at 5 µM | hit rate 0.11% among 210,000 | cell-based MDM2 ubiquitination luciferase reporter, 2 h; 0 = plate control, 100 = twice control, blank-subtracted | Q00987;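 active means signal enhancement of 30% or more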;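 further: luminescence tracks abundance of the self-degrading MDM2-luciferase fusion protein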
Target sequence (Q00987 whole entry, looked up, the tested form may be a part): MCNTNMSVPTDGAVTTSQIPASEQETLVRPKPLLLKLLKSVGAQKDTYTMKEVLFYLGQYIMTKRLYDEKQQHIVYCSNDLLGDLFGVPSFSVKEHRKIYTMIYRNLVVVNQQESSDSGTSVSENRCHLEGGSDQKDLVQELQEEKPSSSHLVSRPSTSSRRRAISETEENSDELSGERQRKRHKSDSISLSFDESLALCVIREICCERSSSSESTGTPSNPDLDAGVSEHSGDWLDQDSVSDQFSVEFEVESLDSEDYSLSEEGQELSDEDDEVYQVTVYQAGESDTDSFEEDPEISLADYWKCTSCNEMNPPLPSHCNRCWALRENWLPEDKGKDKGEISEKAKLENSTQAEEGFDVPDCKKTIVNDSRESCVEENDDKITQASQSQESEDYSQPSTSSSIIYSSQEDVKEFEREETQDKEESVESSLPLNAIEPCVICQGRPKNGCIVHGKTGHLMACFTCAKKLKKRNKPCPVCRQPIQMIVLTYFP
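test system = mammalian cells stably expressing self-ubiquitinating, self-degrading MDM2 E3–luciferase fusion | quantity = 2000 cells/well | incubation = cell settling 4 h, compound treatment 2 h, both 37 °C | signal = luminescence with SteadyLite reagent, 15 min at room temperature | evaluation = % enhancement relative to plate controls after blank subtraction | benchmarks = plate controls and plate blanks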
S1P4 ag – human S1P4 receptor agonism; O95977; S1P4-expressing cell line, agonist reporter assay; activation, % at 4.98 µM; hit rate 0.35% among 220,000; in the data active means activation above about 11%;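 further: 0% = DMSO vehicle and 100% = reference agonist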
L major 1uM – inhibitors of Leishmania major promastigote growth, repeat at 1 uM; inhibition, % at 1 µM; AID 1258; hit rate 13% among 1,100; L. major promastigote growth, resazurin fluorescence, 48 h; shares compounds with Lmaj promast;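 active means inhibition above about 50% in both repeat tests, limit read from the data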
An asterisk follows results filed as active; . = no result given.

SMILES	S1P3 antagonist	Lmaj promast	S1P4 antag	MDM2 E3 inh	S1P4 ag	L major 1uM
COC(=O)C1=[N+]([O-])OC(C(=O)OC)C1c1c[nH]c2ccccc12 (configuration not stated)	-17.9	0.0	1.6	0.7	0.4	.
Cc1cc(C)c2c(c1)-c1cc(C)nn1C(c1ccc3c(c1)OCO3)N2 (configuration not stated)	-5.0	99.1*	10.9	-1.7	-2.2	76.4*
O=C(CSc1nnc(-c2cccnc2)n1Cc1ccco1)N1CCc2ccccc21	-31.3	3.2	-2.7	-4.7	0.0	.
Cc1ccc(OCc2nc(C#N)c(NCc3ccc4c(c3)OCO4)o2)cc1	.	97.8*	-1.3	-7.6	0.7	-17.9
O=C(Nc1ccc(C2SCCS2)cc1)c1ccccc1	-2.4	.	10.9	-16.3	0.5	.
O=C(C1COc2ccccc2O1)N1CCc2ccccc2C1 (configuration not stated)	.	0.7	-2.0	-6.4	-0.8	.
CCOC(=O)N1CCC(N2Cc3cccc(C(=O)N4CCN(c5cccc(Cl)c5)CC4)c3C2=O)CC1	-12.3	10.3	-13.8	-8.1	-0.1	.
O=C(CCCSc1nc2ccccc2[nH]1)Nc1nnc(C2CC2)s1	-6.2	-1.3	-1.2	4.3	0.7	.
O=C(CCN1C(=O)/C(=C\c2cccs2)SC1=S)NC1=NCCS1	-0.9	-3.6	0.7	-5.2	0.5	.
Clc1ccc2[nH]c3c(c2c1)CCc1cn[nH]c1-3	22.7	54.4*	8.9	-11.1	3.4	-8.6
CCc1ccc(C2c3[nH]c4ccccc4c3CCN2C(=O)CN2CCN(CC)CC2)cc1 (configuration not stated)	-1.7	74.9*	-8.5	-9.7	-0.8	-10.4
N/C(=N\OC(=O)CCC1CCCCC1)c1ccc([N+](=O)[O-])cc1	.	75.7*	-2.7	-17.6	1.1	1.2
c1ccc(-c2nc3cc4ccccc4cc3[nH]2)nc1	.	100.5*	-20.0	-4.6	1.4	-4.5
CC(C)CCNC(=O)c1sc2ccc(S(=O)(=O)N3CCCCC3)cc2c1N	-4.8	11.6	-9.0	-12.8	-2.2	.
CC1CCN(S(=O)(=O)c2ccc3nc(-c4ccccn4)cc(C(=O)NCCN(C)Cc4ccccc4)c3c2)CC1	-5.9	5.5	-2.2	-88.7	-1.5	.
CCOC(=O)c1c(NC(=O)CSc2nnc3ccccn23)sc2c1CCC2	-13.4	8.9	-4.7	5.8	1.7	.
Cc1cc(C)cc(N=Cc2ccc([N+](=O)[O-])s2)c1	4.3	100.5*	-4.2	-3.8	1.0	13.4
Cc1ccc(NC(=S)c2nc3ccccc3[nH]2)cc1	.	70.5*	-0.7	-39.7	1.9	-4.4
O=C(N/N=C/c1ccccc1OCc1ccccc1)c1cccs1	-0.9	17.2	-9.2	8.7	-0.5	.
CCOC(=O)c1ccc2c(c1)nc(C1CCN(S(=O)(=O)c3cccs3)CC1)n2CC	-21.3	100.0*	3.8	-16.5	0.9	5.0
COC(=O)C1=C(C(=O)OC)SC2(S1)C(C(=O)OC)=C(C(=O)OC)SC1=C2c2cccc(C)c2NC1(C)C	.	100.3*	19.0	.	-1.9	6.2
Cc1ccc(/C=C2/SC(=O)NC2=S)o1	-5.0	5.0	-2.5	-0.6	-0.8	.
O=C(CN1CCC(n2nnc3cc(C(F)(F)F)ccc32)CC1)NCc1cccs1	-14.1	79.1*	-6.9	3.3	-0.6	-2.8
CCCN1CCC(NC(=O)Nc2cc(Cl)ccc2OC)CC1	-10.2	7.3	-1.2	-4.4	1.7	.
O=C(NN=C1C2CC3CC(C2)CC1C3)c1cc(Cl)ccc1O	.	-9.1	-8.4	0.0	1.5	.
SMILES	S1P3 antagonist	Lmaj promast	S1P4 antag	MDM2 E3 inh	S1P4 ag	L major 1uM
Cc1ccccc1C(=O)Oc1ccc(Sc2ccc(O)cc2)cc1	.	54.3*	-11.2	-11.6	-2.3	1.4
O=[N+]([O-])c1ccc2c(c1)C(N1CCOCC1)/C(=C/COc1ccc3ccccc3c1Br)O2 (configuration not stated)	.	96.6*	-7.2	-3.8	-0.3	-0.6
CC(=O)c1nc(N2C(=O)CC(Cc3cccc(C)c3)C2=O)sc1C (configuration not stated)	.	-2.4	-17.8	-17.8	1.5	.
O=C/C(=C\Nc1ccccn1)c1nc2cc(Cl)ccc2o1	.	71.8*	-8.3	2.2	-2.3	-1.1
Cc1ccc(/C(N)=N/OC(=O)CSc2ccccc2)cc1	-5.0	-7.0	-8.0	-21.8	-0.3	.
CCCn1c(-c2cccs2)nc2ccccc21	1.3	33.1	-7.1	-4.2	-0.2	.
CCN(CC)S(=O)(=O)c1ccc(N2CCCC2)c(NC(=O)Cc2ccc(OC)cc2)c1	-13.7	-1.8	-10.7	-9.6	1.1	.
COC(=O)c1cc(=O)c2c(C)nc(C(Cl)(Cl)Cl)nc2[nH]1	-26.9	-13.8	-7.0	0.4	1.5	.
Cc1ccccc1N=C1Nc2ccccc2CS1	-9.1	51.0*	-8.5	-32.7	2.6	5.9
CCCOC(=O)CSC1=C(C#N)C(c2ccccc2Cl)CC(=O)N1 (configuration not stated)	-42.1	99.5*	-18.8	-0.9	0.0	92.8*
O=c1[nH]c(=O)c2cc([N+](=O)[O-])cc([N+](=O)[O-])c2[nH]1	-19.9	90.9*	-18.9	-22.8	4.1	12.8
CCc1oc2c(C)c(O)ccc2c(=O)c1-c1ccc2ccccc2n1	.	-1.0	2.5	-9.1	-0.1	.
Cc1ccccc1-n1sc2cc(F)ccc2c1=O	-17.3	80.0*	-8.0	-17.5	-0.1	-21.3
O=S(=O)(c1ccccc1)c1ncc(C(F)(F)F)cc1Cl	-26.7	72.0*	16.6	-4.8	0.7	39.5
CCCCn1c(NCc2ccccc2O)nc2ccccc21	-6.2	35.2	9.7	-11.3	1.6	.
CN(C)S(=O)(=O)c1cccn1-c1ncc(C(F)(F)F)cc1Cl	.	100.2*	7.5	-13.9	-1.0	29.4
CCN1C(=O)C(CC(=O)Nc2ccc(Br)cc2)N(CCCc2ccccc2)C1=S (configuration not stated)	.	92.4*	8.3	-23.0	1.2	-6.8
CN(CC1CCOCC1)C(=O)CC1C(=O)NCCN1Cc1ccc(-c2ccccc2)cc1 (configuration not stated)	-36.2	-3.5	8.3	-6.8	0.2	.
CC(C)(C)C(=O)[C@@H]1[C@@H]2C(=O)N(Cc3ccccc3)C(=O)[C@@H]2[C@H]2c3ccccc3C=CN12	.	68.4*	-5.8	-16.2	-0.1	-7.6
CC(C)(CN1CCN(Cc2ccccc2)CC1)NS(=O)(=O)c1ccccc1	-4.0	.	0.8	2.0	0.7	.
COc1ccc(/C=N/NC(=O)c2ccc(N(C)S(=O)(=O)c3ccccc3)cc2)c(OC)c1	4.9	7.3	-9.2	-5.2	1.2	.
CC(C)(C)n1nnnc1CN(Cc1cccnc1)Cc1ccccc1Cl	.	75.0*	7.3	-12.1	0.9	2.6
CN(C)c1ccc(N2CN=C3SCC(=O)N3C2)cc1	.	61.5*	-11.0	-23.4	-0.2	4.8
Cc1cccc2sc(NC(=O)c3cccc(S(=O)(=O)N4CCc5ccccc54)c3)nc12	5.8	95.9*	-12.9	-1.9	0.9	-3.3
Cc1ccc(S(=O)(=O)N/N=c2\oc3ccccc3cc2C(=O)Nc2cccc(C)c2)cc1	4.4	71.2*	-10.5	1.4	0.2	-17.4
Cc1nc2ccc(C(C(F)(F)F)(C(F)(F)F)C(F)(F)F)cc2[nH]1	11.2	100.1*	-12.3	-18.8	-1.2	21.5
COc1ccc(CC2(C)OC(c3ccncc3)=NN2C(C)=O)cc1 (configuration not stated)	-9.9	-0.7	-25.8	-15.8	1.0	.
c1ccc(-c2n[nH]c(-c3ccccn3)n2)nc1	-1.3	100.4*	-5.8	-10.7	0.4	-9.3
CN1c2cccc3cccc(c23)N(C)C1(C)C	-10.0	98.9*	0.6	6.6	-0.5	-16.2

Source: PubChem BioAssay (several laboratories)
